This note sets out measurements from ChEMBL document CHEMBL1124943, “Alkylation of DNA by C-10 of 2,7-diaminomitosene” (1990).

Assay type in all cases: functional
Assay [1] deals with L1210. The experiment in a line: Survival of L-1210 leukemia cells upon exposure to the compound for 1 hr at a concentration of 50ug/mL, measured in colony forming units. Conditions: Mus musculus, L1210, 1 h; read-out: Survival.
In assay [2] the test system is L1210. The assay is described as follows: Survival of L-1210 leukemia cells upon exposure to the compound for 1 hr at a concentration of 100ug/mL, measured in colony forming units. The following applies: Mus musculus, L1210, 1 h; read-out: Survival.
The test system of assay [3] is Nucleic Acid. The assay is described as follows: Ability to […] breaks induced by ionozing radiation on exposure for 1 hr at a concentration of 100 ug/mL. In a few lines: (§1)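 Murine L-1210 cells were prelabelled with [2-14C]thymidine (2.0 μCi) for 4 doublings (48 h), then chased 24 h in unlabelled medium. They were exposed 1 h at 37 °C, washed twice at 4 °C, and 10^6 cells were lysed on PVC filters (SDS/glycine/EDTA, pH 10.0). Lysates were digested 1 h with proteinase K (0.5 mg/mL), then alkaline-eluted (pH 12.1) for 15 h. First-order elution rates were converted to rad equivalents against ionizing-radiation standards. Values are the mean of three determinations, or duplicates where marked.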

Assay [4] concerns Nucleic Acid. The assay is described as follows: Ability to […] breaks induced by ionozing radiation on exposure for 1 hr at a concentration of 50 ug/mL. In a few lines:
as §1

Assay [5] deals with Nucleic Acid. The assay is described as follows: Ability to […] breaks induced by ionozing radiation on exposure for 1 hr at a concentration of 10 ug/mL. In a few lines: as §1
The subject of assay [6] is L1210. The assay is described as follows: Survival of L-1210 leukemia cells upon exposure to the compound for 1 hr at a concentration of 10ug/mL, measured in colony forming units. The following applies: Mus musculus, L1210, 1 h; read-out: Survival.
Assay [7] concerns Nucleic Acid. The experiment in a line: Ability to […] breaks induced by ionozing radiation on exposure for 1 hr at a concentration of 500 ug/mL. The procedure, abridged: as §1
The test system of assay [8] is L1210. The assay is described as follows: Survival of L-1210 leukemia cells upon exposure to the compound for 1 hr at a concentration of 250ug/mL, measured in colony forming units. Conditions: Mus musculus, L1210, 1 h; read-out: Survival.
Assay [9] has as its system Nucleic Acid. The experiment in a line: Ability to […] breaks induced by ionozing radiation on exposure for 1 hr at a concentration of 250 ug/mL. The procedure, abridged: as §1
For assay [10], the system named is L1210. The experiment in a line: Survival of L-1210 leukemia cells upon exposure to the compound for 1 hr at a concentration of 500ug/mL, measured in colony forming units. Conditions: Mus musculus, L1210, 1 h; read-out: Survival.
The test system of assay [11] is L1210. The assay is described as follows: Survival of L-1210 leukemia cells upon exposure to the compound for 1 hr at a concentration of 1ug/mL, measured in colony forming units. Conditions: Mus musculus, L1210, 1 h; read-out: Survival.
Setting [12] is: tested as the 18O-labelled form.

With `COS(C)(=O)=O` [METHANESULFONIC ACID METHYL ESTER], the viability at 50 µg/mL in assay [1] amounted to 32%. Besides, the viability at 100 µg/mL in [2] turned out to be 0.2%. For the same compound, the DNA single strand breaks amounted to 2150 rad equiv in assay [3], 935 rad equiv in assay [4] and 583 rad equiv in assay [5]. The viability at 10 µg/mL in assay [6] stood at 100%.

Turning to `CC1=C(N)C(=O)c2c(COC(N)=O)c3n(c2C1=O)CC(N)C3O` (stereo not given), the DNA single strand breaks was determined as 50 rad equiv in assay [3] (setting [12]), 0 rad equiv in [4] (setting [12]), 0 rad equiv in [5] (setting [12]) and 395 rad equiv in assay [7] (setting [12]).

For the compound `CC1=C(N)C(=O)c2c(COC(N)=O)c3n(c2C1=O)CC(N)C3` (stereo not given), in assay [8], the viability at 250 µg/mL was 0.9%. For the same compound, the viability at 50 µg/mL in assay [1] worked out at 43%. The viability at 100 µg/mL in assay [2] was 8%. The DNA single strand breaks in assay [9] was determined as 470 rad equiv; in assay [3] it was 320 rad equiv; in assay [4], 110 rad equiv; in assay [5] it was 0 rad equiv; in assay [7], 535 rad equiv. Besides, the viability at 500 µg/mL in assay [10] amounted to 0%. Also, the viability at 10 µg/mL in assay [6] came out at 100%.

Regarding `CC1=C(N)C(=O)c2c(COC(N)=O)c3n(c2C1=O)CC(N)C3[18OH]` (stereo not given), the viability at 50 µg/mL in [1] turned out to be 2%. Besides, in assay [2], the viability at 100 µg/mL came out at 0%. Also, the viability at 500 µg/mL in [10] was determined as 0%. Further, the viability at 10 µg/mL in [6] amounted to 81%. The viability at 1 µg/mL in [11] stood at 100%.
